Experiments:
HepG2 = test: Cytotoxicity against human HepG2 cells; assay type: functional, cell-based
Summary of the method: (§1)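 Growth inhibition in WI-38 fibroblasts (Eagle's MEM), VA-13 (RITC 80-7) and HepG2 (D-MEM) lines, each medium with 10% FBS and 80 µg/mL kanamycin.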

[1] = Reversal of multidrug resistance in human AD10 cells assessed as increase in calcein accumulation at 0.25 ug/ml relative to control; assay type: functional
Summary of the method: (§2)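 Multidrug-resistant ovarian A2780 subline AD10, kept in RPMI-1640 with 10% FBS and 80 µg/mL kanamycin. Intracellular accumulation of the fluorescent efflux probe calcein AM measured with test compounds at 0.25, 2.5 and 25 µg/mL; verapamil as reference. Values given relative to untreated control or to verapamil; means of triplicates.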

[2] = Reversal of multidrug resistance in human AD10 cells assessed as increase in calcein accumulation at 2.5 ug/ml relative to control; assay type: functional; summary of the method: as §2
[3] = Reversal of multidrug resistance in human AD10 cells assessed as increase in calcein accumulation at 25 ug/ml relative to control; assay type: functional; summary of the method: as §2
[4] = Reversal of multidrug resistance in human AD10 cells assessed as increase in calcein accumulation at 0.25 ug/ml relative to verapamil; assay type: functional; summary of the method: as §2
[5] = Reversal of multidrug resistance in human AD10 cells assessed as increase in calcein accumulation at 2.5 ug/ml relative to verapamil; assay type: functional; summary of the method: as §2
[6] = Reversal of multidrug resistance in human AD10 cells assessed as increase in calcein accumulation at 25 ug/ml relative to verapamil; assay type: functional; summary of the method: as §2
A549 [7] = test: Cytotoxicity against human A549 cells after 24 hrs by MTT assay; assay type: functional, cell-based; conditions: A549, 24 h
Summary of the method: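 A549 cells in RPMI 1640 with 10% FBS were exposed to serial dilutions of compound for 24 h. Viability read by MTT absorbance: % = (experimental − background)/(control − background) ×100. IC50 taken from viability data.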

[8] = Cytotoxicity against human WI38 cells; assay type: cell-based; conditions: WI-38; summary of the method: as §1
WI-38 VA13 = test: Cytotoxicity against human VA13 cells; assay type: functional, cell-based; summary of the method: as §1
A549 [9] = test: Antiinflammatory activity in human A549 cells assessed as inhibition of TNF-alpha-induced ICAM1 induction incubated for 1 hr prior to TNFalpha challenge measured after 6 hrs; assay type: functional, cell-based
Summary of the method: (§3)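 A549 cells grown in RPMI 1640 with 10% FBS and penicillin-streptomycin. Pretreated with serially varied compound concentrations for 1 h, then stimulated with IL-1α or TNF-α for 6 h. Cell-surface ICAM-1 detected with mouse anti-human ICAM-1 antibody plus peroxidase-conjugated goat anti-mouse IgG, read as absorbance. Expression as % of control = (sample+cytokine − no cytokine)/(cytokine − no cytokine) ×100; IC50 derived from this.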

A549 [10] = test: Antiinflammatory activity in human A549 cells assessed as inhibition of IL1alpha -induced ICAM1 induction incubated for 1 hr prior to IL1alpha challenge measured after 6 hrs; assay type: functional, cell-based; summary of the method: as §3

| IC50 (A549 [9]) | IC50 (A549 [10]) | SMILES | IC50 (HepG2) | Activity [1] | Activity [2] | Activity [3] | Activity [4] | Activity [5] | Activity [6] | IC50 (A549 [7]) | IC50 [8] | IC50 (WI-38 VA13) |
| --- | --- | --- | --- | --- | --- | --- | --- | --- | --- | --- | --- | --- |
|  |  | C=C1C(=O)OC[C@H]1C(c1cc(OC)c2c(c1)OCO2)c1cc(OC)c2c(c1)OCO2 [PEPEROMIN E] | 12.1 µM | 102% | 102% | 132% | 96% | 88% | 88% | 78.9 µM | 1.21 µM | 1.93 µM |
|  |  | COc1cc(C(c2cc(OC)c3c(c2)OCO3)[C@@H]2COC(=O)[C@H]2C)cc2c1OCO2 [PEPEROMIN A] | > 239 µM | 85% | 91% | 120% | 90% | 82% | 83% | > 316 µM | > 239 µM | > 239 µM |
|  |  | COc1cc(C(c2cc(OC)c3c(c2)OCO3)[C@@H]2COC(=O)[C@@H]2CO)cc(OC)c1OC (some centres not stated) | > 224 µM | 105% | 109% | 125% | 98% | 94% | 83% |  | > 224 µM | > 224 µM |
| 125 µM | 246 µM | COc1cc(C(c2cc(OC)c(OC)c(OC)c2)[C@@H]2COC(=O)[C@H]2C)cc(OC)c1OC [PEPEROMIN C] | 189 µM | 109% | 115% | 138% | 130% | 118% | 92% | > 316 µM | 175 µM | 120 µM |
|  |  | COc1cccc2c1C(=O)c1c(O)c3c(c(O)c1C2=O)C[C@@](O)(C(=O)CO)C[C@@H]3O[C@H]1C[C@H](N)[C@H](O)[C@H](C)O1 (stereo in doubt) [DOXORUBICIN] | 2.21 µM |  |  |  |  |  |  |  | 1.21 µM | 0.699 µM |
| 29 µM | 44.3 µM | COc1cc(C(c2cc(OC)c(OC)c(OC)c2)[C@@H]2COC(=O)[C@H]2C)cc(OC)c1O (some centres not stated) | 163 µM | 96% | 95% | 103% | 90% | 82% | 68% | > 316 µM | 184 µM | 151 µM |
|  |  | CC(=O)O[C@H]1C(=O)[C@@]2(C)[C@H]([C@H](OC(=O)c3ccccc3)[C@]3(O)C[C@H](OC(=O)[C@H](O)[C@@H](NC(=O)c4ccccc4)c4ccccc4)C(C)=C1C3(C)C)[C@]1(OC(C)=O)CO[C@@H]1C[C@@H]2O [PACLITAXEL] |  |  |  |  |  |  |  |  | 0.0468 µM | 0.0059 µM |
| 3.16 µM | 4.23 µM | C=C1C(=O)OC[C@H]1C(c1cc(OC)c(O)c(OC)c1)c1cc(OC)c2c(c1)OCO2 (some centres not stated) | 22.3 µM | 104% | 98% | 125% | 98% | 85% | 83% | 84.7 µM | 20.9 µM | 13.5 µM |
|  |  | COc1cc([C@@H](c2cc(OC)c3c(c2)OCO3)[C@@H]2COC(=O)[C@H]2C)cc(OC)c1OC [PEPEROMIN B] | 119 µM | 111% | 104% | 121% | 132% | 107% | 81% | > 316 µM | 9.06 µM | 13.9 µM |
|  |  | COc1cc(C(c2cc(OC)c3c(c2)OCO3)[C@@H]2COC(=O)[C@@H]2COC(C)=O)cc(OC)c1O (single isomer, unassigned; (-)) | 75.9 µM | 108% | 104% | 104% | 101% | 89% | 69% |  | 14.8 µM | 15.2 µM |
|  |  | COc1cc(C(c2cc(OC)c3c(c2)OCO3)[C@@H]2COC(=O)[C@@H]2CO)cc2c1OCO2 | 97.8 µM | 98% | 95% | 105% | 92% | 82% | 70% | > 316 µM | 12.8 µM | 113 µM |
| 59.9 µM | 119 µM | COc1cc(C(c2cc(OC)c(OC)c(OC)c2)[C@@H]2COC(=O)[C@H]2C)cc(O)c1OC (some centres not stated) | > 231 µM | 101% | 104% | 105% | 95% | 90% | 70% | > 316 µM | > 231 µM | > 231 µM |
|  |  | COc1ccc(CCN(C)CCCC(C#N)(c2ccc(OC)c(OC)c2)C(C)C)cc1OC (configuration not stated) |  | 106% | 116% | 150% |  |  |  |  |  |  |
|  |  | COc1cc(C(c2cc(OC)c3c(c2)OCO3)[C@@H]2CO[C@@H](O)[C@@H]2C)cc2c1OCO2 | 140 µM | 99% | 104% | 107% | 93% | 90% | 71% |  | 142 µM | 138 µM |
|  |  | COc1cc(C(c2cc(OC)c3c(c2)OCO3)[C@@H]2COC(=O)[C@H]2C)cc(OC)c1O (some centres not stated) | 159 µM | 99% | 104% | 107% | 93% | 90% | 71% |  | 174 µM | 112 µM |

Source: ChEMBL document CHEMBL1157945, “Bioactive secolignans from Peperomia dindygulensis” (J Nat Prod, 2006)
